From ChEMBL document CHEMBL2177085 (J Med Chem, 2012)

Tests used:
[1] = test system: HUVEC; assay: Induction of apoptosis in human HUVEC assessed as accumulation at subG1 phase at 2.6 uM incubated for 4 days by flow cytometry (reference value: 15.4 +/- 1.5%); assay type: functional
[2] = Inhibition of angiogenesis in chick embryo model assessed as reduction in vessel growth at 26 nM incubated for 24 hrs; assay type: functional, Gallus gallus
Method in brief: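 White leghorn eggs incubated at 37.5 °C, 62% humidity. At 70 h, albumen removed and shell windowed. From 75 h, 15 agarose pellets (from a 26 mM DMSO stock in 2% agarose; final concentration 26 nM) placed on the area vasculosa.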

[3] = test system: HUVEC; assay: Induction of apoptosis in human HUVEC assessed as accumulation at subG1 phase at 0.79 uM incubated for 4 days by flow cytometry (reference value: 15.4 +/- 1.5%); assay type: functional
[4] = biological target: T1, Receptor-type tyrosine-protein kinase FLT3 (Homo sapiens, UniProt P36888); assay: Inhibition of FLT3
T1 sequence (P36888 whole entry): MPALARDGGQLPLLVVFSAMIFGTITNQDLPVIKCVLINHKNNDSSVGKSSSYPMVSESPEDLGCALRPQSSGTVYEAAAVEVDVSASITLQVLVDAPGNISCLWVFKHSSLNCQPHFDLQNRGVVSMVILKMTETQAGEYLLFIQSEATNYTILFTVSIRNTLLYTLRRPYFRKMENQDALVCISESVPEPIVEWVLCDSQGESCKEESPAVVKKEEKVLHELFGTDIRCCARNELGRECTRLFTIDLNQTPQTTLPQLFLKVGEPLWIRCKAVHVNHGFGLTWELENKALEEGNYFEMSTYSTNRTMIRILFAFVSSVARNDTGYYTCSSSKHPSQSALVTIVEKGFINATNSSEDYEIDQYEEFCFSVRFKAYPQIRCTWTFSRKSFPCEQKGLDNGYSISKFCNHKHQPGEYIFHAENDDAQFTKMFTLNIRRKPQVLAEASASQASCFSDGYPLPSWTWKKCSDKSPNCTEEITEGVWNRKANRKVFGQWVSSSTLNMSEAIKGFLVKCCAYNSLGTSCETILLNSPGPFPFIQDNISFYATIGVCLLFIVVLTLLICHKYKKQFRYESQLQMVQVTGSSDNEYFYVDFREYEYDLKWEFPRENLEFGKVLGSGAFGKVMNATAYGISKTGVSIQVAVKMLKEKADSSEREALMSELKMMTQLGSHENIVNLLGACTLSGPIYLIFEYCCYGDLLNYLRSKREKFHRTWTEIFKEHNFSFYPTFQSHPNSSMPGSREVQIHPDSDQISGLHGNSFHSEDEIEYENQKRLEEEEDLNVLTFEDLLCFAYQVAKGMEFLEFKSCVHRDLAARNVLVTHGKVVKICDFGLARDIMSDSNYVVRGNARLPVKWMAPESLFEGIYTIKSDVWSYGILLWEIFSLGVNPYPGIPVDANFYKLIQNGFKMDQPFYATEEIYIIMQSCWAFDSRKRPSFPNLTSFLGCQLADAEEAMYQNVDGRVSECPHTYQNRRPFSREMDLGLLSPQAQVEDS
Method in brief: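 Run as an outsourced kinase profiling service (Millipore IC50 Profiler), with the protocol referred to the provider. Gives IC50 values and residual activity at 10 μM test compound. Compounds tested in duplicate.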

[5] = test system: HT-29; assay: Cytotoxic activity against human HT-29 cells assessed as cell viability at 52 uM incubated for 3 days by MTT assay; assay type: functional; settings: HT-29, 72 h, read-out: Activity
Method in brief: (§1)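 MTT viability: exponentially growing cells, 10 000 viable cells/well in RPMI plated overnight, then exposed to test compounds for 3 days (HT-29, Molm-14) or 5 days (Mkn-45) at 37 °C, 5% CO2. MTT added for 4 h, then SDS/HCl solubilization overnight and absorbance read at 562 nm. Viability is expressed relative to untreated cells (100%). Triplicate.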

[6] = test system: MOLM-14; assay: Cytotoxic activity against human MOLM14 cells assessed as cell viability at 50 uM incubated for 3 days by MTT assay; assay type: functional; settings: MOLM-14, 72 h, read-out: Activity; method in brief: as §1
[7] = biological target: Cyclin-dependent kinase 1/cyclin B1 (Homo sapiens) (UniProt P06493+P14635); assay: Inhibition of CDK1/cyclinB assessed as enzyme residual activity at 10 uM relative to untreated control; assay type: protein-complex assay
Method in brief: (§2)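 Residual kinase activity at 10 μM compound, determined by a commercial kinase profiling service (Millipore) across 15 kinases of different classes. Each compound tested in duplicate.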

[8] = biological target: Vascular endothelial growth factor receptor 2 (Homo sapiens, UniProt P35968); assay: Inhibition of VEGFR2 assessed as enzyme residual activity at 10 uM relative to untreated control; method in brief: as §2
[9] = biological target: Protein kinase C gamma type (Homo sapiens) (UniProt P05129); assay: Inhibition of PKCgamma assessed as enzyme residual activity at 10 uM relative to untreated control; method in brief: as §2
[10] = test system: MKN-45; assay: Induction of apoptosis in human MKN45 assessed as accumulation at subG1 phase at 5 uM incubated for 7 days by flow cytometry (reference value: 10.9 +/- 3.2%); assay type: functional
[11] = biological target: T2, Glycogen synthase kinase-3 beta (Homo sapiens, UniProt P49841); assay: Inhibition of GSK3beta assessed as enzyme residual activity at 10 uM relative to untreated control; method in brief: as §2
Target sequence in this assay (P49841 whole entry, looked up): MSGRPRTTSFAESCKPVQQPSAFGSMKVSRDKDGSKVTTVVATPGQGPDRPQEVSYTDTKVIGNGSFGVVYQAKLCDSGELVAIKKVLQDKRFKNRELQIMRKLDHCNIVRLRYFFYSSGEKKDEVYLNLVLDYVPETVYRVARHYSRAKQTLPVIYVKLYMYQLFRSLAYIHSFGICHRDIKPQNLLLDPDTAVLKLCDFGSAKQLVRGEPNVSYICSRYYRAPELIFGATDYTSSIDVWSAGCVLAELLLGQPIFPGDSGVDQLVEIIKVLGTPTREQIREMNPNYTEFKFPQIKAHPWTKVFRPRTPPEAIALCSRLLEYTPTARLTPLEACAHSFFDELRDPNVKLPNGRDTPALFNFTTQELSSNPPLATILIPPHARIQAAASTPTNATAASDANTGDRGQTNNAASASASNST

[12] = test system: MKN-45; assay: Induction of apoptosis in human MKN45 assessed as accumulation at subG1 phase at 15 uM incubated for 7 days by flow cytometry (reference value: 10.9 +/- 3.2%); assay type: functional
[13] = biological target: Receptor-type tyrosine-protein kinase FLT3 (Homo sapiens) (UniProt P36888); assay: Inhibition of FLT3 assessed as enzyme residual activity at 10 uM relative to untreated control; method in brief: as §2
[14] = biological target: Protein kinase C epsilon type (Homo sapiens) (UniProt Q02156); assay: Inhibition of PKCepsilon assessed as enzyme residual activity at 10 uM relative to untreated control; method in brief: as §2
Sequence of Protein kinase C epsilon type (Homo sapiens) (Q02156 whole entry): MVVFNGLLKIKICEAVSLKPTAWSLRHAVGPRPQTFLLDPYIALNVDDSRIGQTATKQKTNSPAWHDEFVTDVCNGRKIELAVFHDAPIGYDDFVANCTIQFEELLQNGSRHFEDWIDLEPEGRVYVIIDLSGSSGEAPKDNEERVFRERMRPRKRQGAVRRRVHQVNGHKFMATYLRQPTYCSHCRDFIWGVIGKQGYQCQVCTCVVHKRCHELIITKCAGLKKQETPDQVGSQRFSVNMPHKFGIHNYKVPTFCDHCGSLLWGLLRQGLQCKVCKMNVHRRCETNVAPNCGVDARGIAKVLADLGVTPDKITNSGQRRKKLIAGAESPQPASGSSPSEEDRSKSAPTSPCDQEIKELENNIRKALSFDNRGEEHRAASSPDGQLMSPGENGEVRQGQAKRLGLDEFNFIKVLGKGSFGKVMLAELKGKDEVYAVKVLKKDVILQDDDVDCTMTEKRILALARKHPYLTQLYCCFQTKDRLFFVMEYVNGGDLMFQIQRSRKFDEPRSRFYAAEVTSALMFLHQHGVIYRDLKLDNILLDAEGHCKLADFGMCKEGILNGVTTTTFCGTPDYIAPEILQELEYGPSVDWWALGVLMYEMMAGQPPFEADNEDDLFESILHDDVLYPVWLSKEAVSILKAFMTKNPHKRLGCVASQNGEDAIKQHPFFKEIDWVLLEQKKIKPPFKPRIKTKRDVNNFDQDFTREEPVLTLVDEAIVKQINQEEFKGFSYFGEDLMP

[15] = test system: MKN-45; assay: Cytotoxic activity against human MKN45 cells assessed as cell viability at 5 uM incubated for 5 days by MTT assay; assay type: functional; settings: MKN-45, 120 h, read-out: Activity; method in brief: as §1
[16] = test system: MOLM-14; assay: Cytotoxic activity against human MOLM14 cells assessed as cell viability at 0.5 uM incubated for 3 days by MTT assay; assay type: functional; settings: MOLM-14, 72 h, read-out: Activity; method in brief: as §1
[17] = biological target: Platelet-derived growth factor receptor beta (Homo sapiens) (UniProt P09619); assay: Inhibition of PDGFRbeta assessed as enzyme residual activity at 10 uM relative to untreated control; method in brief: as §2
Sequence of Platelet-derived growth factor receptor beta (Homo sapiens) (P09619 whole entry): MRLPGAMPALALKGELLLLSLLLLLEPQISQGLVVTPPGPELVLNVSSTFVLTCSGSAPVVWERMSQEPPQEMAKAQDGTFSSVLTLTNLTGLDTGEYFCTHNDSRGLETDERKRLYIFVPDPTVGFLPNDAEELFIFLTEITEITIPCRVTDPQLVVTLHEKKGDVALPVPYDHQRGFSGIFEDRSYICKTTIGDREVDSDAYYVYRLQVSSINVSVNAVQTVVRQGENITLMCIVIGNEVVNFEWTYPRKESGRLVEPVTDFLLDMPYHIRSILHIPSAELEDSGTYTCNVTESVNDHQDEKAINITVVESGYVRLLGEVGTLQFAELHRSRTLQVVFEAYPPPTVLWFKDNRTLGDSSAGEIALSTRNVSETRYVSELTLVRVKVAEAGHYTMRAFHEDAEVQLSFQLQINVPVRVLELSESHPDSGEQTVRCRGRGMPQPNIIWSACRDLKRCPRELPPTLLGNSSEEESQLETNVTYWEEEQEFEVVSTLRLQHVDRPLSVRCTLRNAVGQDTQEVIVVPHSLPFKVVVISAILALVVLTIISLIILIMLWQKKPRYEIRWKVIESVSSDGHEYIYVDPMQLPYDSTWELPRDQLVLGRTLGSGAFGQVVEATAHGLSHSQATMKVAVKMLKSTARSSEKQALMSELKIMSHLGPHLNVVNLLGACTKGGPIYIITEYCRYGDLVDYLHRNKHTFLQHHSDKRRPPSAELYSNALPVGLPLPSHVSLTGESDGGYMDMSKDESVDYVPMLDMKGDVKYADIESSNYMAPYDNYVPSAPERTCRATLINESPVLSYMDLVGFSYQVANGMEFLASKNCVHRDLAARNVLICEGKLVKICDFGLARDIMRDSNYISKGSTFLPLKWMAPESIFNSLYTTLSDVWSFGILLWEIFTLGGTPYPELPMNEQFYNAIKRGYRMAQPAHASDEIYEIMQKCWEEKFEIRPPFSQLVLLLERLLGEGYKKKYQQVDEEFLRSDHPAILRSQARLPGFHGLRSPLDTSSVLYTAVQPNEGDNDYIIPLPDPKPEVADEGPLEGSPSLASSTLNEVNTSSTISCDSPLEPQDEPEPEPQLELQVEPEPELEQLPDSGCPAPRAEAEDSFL

[18] = biological target: Epidermal growth factor receptor (Homo sapiens) (UniProt P00533); assay: Inhibition of EGFR assessed as enzyme residual activity at 10 uM relative to untreated control; method in brief: as §2
Sequence of Epidermal growth factor receptor (Homo sapiens) (P00533 whole entry): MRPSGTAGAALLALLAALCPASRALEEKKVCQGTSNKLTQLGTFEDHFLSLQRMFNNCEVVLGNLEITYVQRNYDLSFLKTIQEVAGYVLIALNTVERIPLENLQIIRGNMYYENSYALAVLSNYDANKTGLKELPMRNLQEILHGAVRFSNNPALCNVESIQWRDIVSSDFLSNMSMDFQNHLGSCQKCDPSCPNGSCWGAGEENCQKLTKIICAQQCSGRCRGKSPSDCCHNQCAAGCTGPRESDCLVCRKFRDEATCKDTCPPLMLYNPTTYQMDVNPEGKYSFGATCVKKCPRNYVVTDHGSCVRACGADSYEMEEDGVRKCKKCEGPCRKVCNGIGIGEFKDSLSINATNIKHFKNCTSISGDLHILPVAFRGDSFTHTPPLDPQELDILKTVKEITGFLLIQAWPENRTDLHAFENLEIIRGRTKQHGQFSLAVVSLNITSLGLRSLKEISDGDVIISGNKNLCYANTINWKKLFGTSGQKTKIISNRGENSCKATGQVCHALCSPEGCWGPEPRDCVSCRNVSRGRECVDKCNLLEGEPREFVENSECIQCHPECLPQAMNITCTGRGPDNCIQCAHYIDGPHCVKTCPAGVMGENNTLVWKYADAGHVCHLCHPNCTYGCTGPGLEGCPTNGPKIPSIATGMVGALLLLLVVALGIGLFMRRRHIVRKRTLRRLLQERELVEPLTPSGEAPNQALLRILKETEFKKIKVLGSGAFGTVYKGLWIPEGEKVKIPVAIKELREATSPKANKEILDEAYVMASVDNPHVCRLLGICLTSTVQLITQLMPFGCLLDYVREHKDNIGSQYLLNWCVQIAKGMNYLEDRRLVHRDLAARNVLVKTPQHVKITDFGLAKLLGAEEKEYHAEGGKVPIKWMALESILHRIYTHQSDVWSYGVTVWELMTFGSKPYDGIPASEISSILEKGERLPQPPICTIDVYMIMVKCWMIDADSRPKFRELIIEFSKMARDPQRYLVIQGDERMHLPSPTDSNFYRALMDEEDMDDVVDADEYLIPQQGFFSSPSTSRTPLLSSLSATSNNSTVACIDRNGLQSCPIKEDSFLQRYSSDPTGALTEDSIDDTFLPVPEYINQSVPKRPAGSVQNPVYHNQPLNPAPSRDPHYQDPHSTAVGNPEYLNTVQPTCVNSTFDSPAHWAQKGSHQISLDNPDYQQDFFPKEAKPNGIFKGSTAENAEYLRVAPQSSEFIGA

[19] = test system: MKN-45; assay: Cytotoxic activity against human MKN45 cells assessed as cell viability at 10 uM incubated for 5 days by MTT assay; assay type: functional; settings: MKN-45, 120 h, read-out: Activity; method in brief: as §1
[20] = test system: MKN-45; assay: Cytotoxic activity against human MKN45 cells assessed as cell viability at 0.5 uM incubated for 5 days by MTT assay; assay type: functional; settings: MKN-45, 120 h, read-out: Activity; method in brief: as §1
[21] = test system: MKN-45; assay: Cytotoxic activity against human MKN45 cells assessed as cell viability at 20 uM incubated for 5 days by MTT assay; assay type: functional; settings: MKN-45, 120 h, read-out: Activity; method in brief: as §1
[22] = test system: MOLM-14; assay: Cytotoxic activity against human MOLM14 cells assessed as cell viability at 20 uM incubated for 3 days by MTT assay; assay type: functional; settings: MOLM-14, 72 h, read-out: Activity; method in brief: as §1
[23] = biological target: CDK6/cyclin D3 (Homo sapiens) (UniProt P30281+Q00534); assay: Inhibition of CDK6/cyclinD3 assessed as enzyme residual activity at 10 uM relative to untreated control; assay type: protein-complex assay; method in brief: as §2
[24] = test system: MKN-45; assay: Cytotoxic activity against human MKN45 cells assessed as cell viability at 1 uM incubated for 5 days by MTT assay; assay type: functional; settings: MKN-45, 120 h, read-out: Activity; method in brief: as §1
[25] = biological target: Protein kinase C alpha type (Homo sapiens) (UniProt P17252); assay: Inhibition of PKCalpha assessed as enzyme residual activity at 10 uM relative to untreated control; method in brief: as §2
[26] = biological target: Cyclin-dependent kinase 2/cyclin A (Homo sapiens) (UniProt P24941+P20248+P78396); assay: Inhibition of CDK2/cyclinA assessed as enzyme residual activity at 10 uM relative to untreated control; assay type: protein-complex assay; method in brief: as §2
[27] = biological target: T2, Glycogen synthase kinase-3 beta; assay: Inhibition of GSK3beta
Method in brief: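 IC50 determined by a commercial kinase profiling service (Millipore IC50 Profiler); duplicate testing.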
Target sequence in this assay (P49841 whole entry): as the sequence (P49841 whole entry, looked up) above

[28] = test system: MOLM-14; assay: Cytotoxic activity against human MOLM14 cells assessed as cell viability at 1 uM incubated for 3 days by MTT assay; assay type: functional; settings: MOLM-14, 72 h, read-out: Activity; method in brief: as §1
[29] = test system: MKN-45; assay: Induction of apoptosis in human MKN45 assessed as accumulation at subG1 phase at 20 uM incubated for 7 days by flow cytometry (reference value: 10.9 +/- 3.2%); assay type: functional
[30] = test system: MKN-45; assay: Induction of apoptosis in human MKN45 assessed as accumulation at subG1 phase at 1 uM incubated for 7 days by flow cytometry (reference value: 10.9 +/- 3.2%); assay type: functional
[31] = test system: MKN-45; assay: Cytotoxic activity against human MKN45 cells assessed as cell viability at 50 uM incubated for 5 days by MTT assay; assay type: functional; settings: MKN-45, 120 h, read-out: Activity; method in brief: as §1
[32] = test system: MKN-45; assay: Induction of apoptosis in human MKN45 assessed as accumulation at subG1 phase at 10 uM incubated for 7 days by flow cytometry (reference value: 10.9 +/- 3.2%); assay type: functional
[33] = test system: MOLM-14; assay: Cytotoxic activity against human MOLM14 cells assessed as cell viability at 10 uM incubated for 3 days by MTT assay; assay type: functional; settings: MOLM-14, 72 h, read-out: Activity; method in brief: as §1
[34] = biological target: Angiopoietin-1 receptor (Homo sapiens) (UniProt Q02763); assay: Inhibition of TIE2 assessed as enzyme residual activity at 10 uM relative to untreated control; method in brief: as §2
Sequence of Angiopoietin-1 receptor (Homo sapiens) (Q02763 whole entry): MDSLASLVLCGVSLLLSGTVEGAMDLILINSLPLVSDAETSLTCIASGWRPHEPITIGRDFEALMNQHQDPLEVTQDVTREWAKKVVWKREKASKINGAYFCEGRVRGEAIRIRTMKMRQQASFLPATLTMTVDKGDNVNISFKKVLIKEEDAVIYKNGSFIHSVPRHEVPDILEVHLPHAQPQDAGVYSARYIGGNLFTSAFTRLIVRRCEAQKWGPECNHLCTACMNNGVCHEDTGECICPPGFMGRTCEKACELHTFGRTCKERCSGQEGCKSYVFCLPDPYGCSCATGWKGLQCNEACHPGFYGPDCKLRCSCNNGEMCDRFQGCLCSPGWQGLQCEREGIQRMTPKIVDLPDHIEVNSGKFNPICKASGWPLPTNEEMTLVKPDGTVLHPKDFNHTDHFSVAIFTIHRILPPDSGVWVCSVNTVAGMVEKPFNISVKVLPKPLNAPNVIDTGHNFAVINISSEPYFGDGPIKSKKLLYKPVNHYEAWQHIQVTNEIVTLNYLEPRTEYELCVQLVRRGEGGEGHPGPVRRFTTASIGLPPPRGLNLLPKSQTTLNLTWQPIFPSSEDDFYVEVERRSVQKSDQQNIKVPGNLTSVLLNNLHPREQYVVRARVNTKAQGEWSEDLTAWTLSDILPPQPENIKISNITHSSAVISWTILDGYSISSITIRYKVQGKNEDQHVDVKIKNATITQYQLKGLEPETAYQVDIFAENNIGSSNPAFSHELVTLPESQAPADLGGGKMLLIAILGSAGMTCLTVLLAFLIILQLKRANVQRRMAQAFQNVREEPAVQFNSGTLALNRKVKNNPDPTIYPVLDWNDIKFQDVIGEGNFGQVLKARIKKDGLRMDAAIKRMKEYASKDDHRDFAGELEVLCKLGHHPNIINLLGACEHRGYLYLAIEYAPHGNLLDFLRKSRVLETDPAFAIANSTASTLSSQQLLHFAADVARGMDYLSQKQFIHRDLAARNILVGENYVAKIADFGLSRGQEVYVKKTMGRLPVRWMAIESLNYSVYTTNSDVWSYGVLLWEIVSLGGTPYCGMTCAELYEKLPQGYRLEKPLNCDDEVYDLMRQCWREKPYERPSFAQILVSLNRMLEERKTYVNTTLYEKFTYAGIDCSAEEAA

[35] = biological target: Protein kinase C iota type (Homo sapiens) (UniProt P41743); assay: Inhibition of PKCiota assessed as enzyme residual activity at 10 uM relative to untreated control; method in brief: as §2
[36] = biological target: RAF proto-oncogene serine/threonine-protein kinase (Homo sapiens) (UniProt P04049); assay: Inhibition of c-RAF assessed as enzyme residual activity at 10 uM relative to untreated control; method in brief: as §2
[37] = biological target: Hepatocyte growth factor receptor (Homo sapiens) (UniProt P08581); assay: Inhibition of MET assessed as enzyme residual activity at 10 uM relative to untreated control; method in brief: as §2

COc1cc(C2=C(c3c[nH]c4cccnc34)C(=O)NC2=O)cc(OC)c1OC
Activity [1]: 16.3% | inhibition (INH) [2]: 10% | Activity [3]: 14.2% | IC50 [4]: ≥ 1.5 µM | viability at 52 µM [5]: 65.8%

COc1cc(C2=C(c3c[nH]c4ncccc34)C(=O)NC2=O)cc(OC)c1OC
viability at 50 µM [6]: 1.77% | Activity [7]: 92% | Activity [8]: 0% | Activity [1]: 49.2% | Activity [9]: 93% | Activity [10]: 16.3% | Activity [11]: 50% | Activity [12]: 50.7% | Activity [13]: 2% | inhibition (INH) [2]: 61% | Activity [14]: 77% | viability at 5 µM [15]: 86.8% | Activity [3]: 26.7% | viability at 0.5 µM [16]: 65.9% | Activity [17]: 84% | Activity [18]: 97% | viability at 10 µM [19]: 58.7% | viability at 0.5 µM [20]: 113% | viability at 20 µM [21]: 57.1% | viability at 20 µM [22]: 3.56% | Activity [23]: 99% | viability at 1 µM [24]: 110% | Activity [25]: 89% | Activity [26]: 94% | IC50 [27]: ≥ 10 µM | viability at 1 µM [28]: 38.9% | Activity [29]: 65.9% | Activity [30]: 9.3% | viability at 50 µM [31]: 44.7% | Activity [32]: 37.8% | viability at 10 µM [33]: 4.41% | Activity [34]: 77% | Activity [35]: 69% | Activity [36]: 111% | Activity [37]: 109%
